Series [1] can be described thus: Toxicity in BALB/c nude mouse xenografted with human NCI-H1975 cells assessed as morphological change in liver at 1 to 2 mg/kg administered ip, qd for 2 weeks. Particulars: in vivo, 336 h. For orientation: Xenograft models place foreign cells or tissue in a host animal.
Series [2] has as its system NCI-H460. As to the kind of experiment: Induction of apoptosis in human NCI-H460 cells assessed as early apoptotic cells at 20 uM measured after 48 hrs by Annexin V-FITC/PI staining method (reference value: 3.26%). It counts as functional.
The subject of the next series is MDA-MB-231. In words: Cytotoxicity against human MDA-MB-231 cells incubated for 72 hrs by MTT assay. It counts as functional, cell-based. Particulars: MDA-MB-231, 72 h. The procedure, abridged:
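Cells seeded at 4000/well, incubated overnight, then exposed to a range of concentrations, or DMSO vehicle, for 72 h. MTT (5 mg/mL solution) added for 4 h and formazan dissolved in DMSO. Absorbance read at 570 nm, and IC50 derived from the curves. Tumor lines were grown in RPMI 1640; HUVEC, HaCaT and LO2 were grown in DMEM, each with 10% FBS at 37 °C and 5% CO2.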
On the technique in general: Tetrazolium assays rely on reduction of a dye to a coloured formazan, in cell work by metabolically active cells.

Series [3] can be described thus: Stability in NCI-H1975 tumor bearing nude mouse model plasma at 1 mg/kg, iv. It counts as ADME, organism-based. The note with it: in vivo.
Series [4] relates to NCI-H460. As to the kind of experiment: Induction of apoptosis in human NCI-H460 cells assessed as late apoptotic cells at 20 uM measured after 48 hrs by Annexin V-FITC/PI staining method (reference value: 8.47%). It counts as functional.
Series [5] has as its system NCI-H460. As to the kind of experiment: Induction of apoptosis in human NCI-H460 cells assessed as necrotic cells at 1 uM measured after 48 hrs by Annexin V-FITC/PI staining method (reference value: 1.62%). It counts as functional.
In series [6] the test system is NCI-H460. In words: Induction of apoptosis in human NCI-H460 cells assessed as early apoptotic cells at 1 uM measured after 48 hrs by Annexin V-FITC/PI staining method (reference value: 3.26%). It counts as functional.
Series [7] concerns NCI-H460. As to the kind of experiment: Induction of mitochondrial membrane potential loss in human NCI-H460 cells by flow cytometric analysis. It counts as functional, cell-based. The procedure, abridged:
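Treated NCI-H460 cells suspended in 1% BSA DPBS and stained with TMRE (from a 1 mM stock) for 20 min in the dark. Cells then washed and resuspended in 1% BSA DPBS. Relative TMRE fluorescence intensity taken as the readout of membrane potential.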
(Flow cytometry measures light scatter and fluorescence of single cells or particles in a stream.)

The source made the active and inactive calls. The rule behind the calls is not given here.

As to `CC(C)[C@]12O[C@H]1[C@@H]1O[C@]13[C@]1(O[C@H]1C[C@H]1C4=C(CC[C@@]13C)C(=O)OC4)[C@@H]2OC(=O)CCC(=O)O[C@H]1C(O)O[C@H](CO)[C@@H](O)[C@@H]1O` (stereo partly drawn), the Activity entry is recorded as “Non-Toxic” in series [1]; 35.1% in the series on NCI-H460 [2]; 27.4% with NCI-H460 [4]; 0.85% in the series on NCI-H460 [5]; 7.09% in the series on NCI-H460 [6]. In addition, in the series with MDA-MB-231, the IC50 is 1970 nM. Further, in series [3], the Stability result was “Unstable”. In the series on NCI-H460 [7], the result was Active.

One may read the IC50 as the concentration that inhibits the measured activity by half.
